ChEMBL document CHEMBL4308900, “Synthesis and identification of 2,4-bisanilinopyrimidines bearing 2,2,6,6-tetramethylpiperidine-N-oxyl as potential Aurora A inhibitors” (Bioorg Med Chem, 2019)
pIC50: −log10 of the molar value. The source made the active and inactive calls. The rule behind the calls is not given here.

Assays:
HeLa [1] = assay: Induction of apoptosis in human HeLa cells assessed as viable cells at 5 uM after 12 hrs by Annexin V-FITC/propidium iodide staining-based flow cytometric analysis (reference value: 91.02%); format: functional; details: read-out: Activity
HeLa [2] = assay: Cell cycle arrest in human HeLa cells assessed as accumulation at S phase at 5 uM after 12 hrs by propidium iodide staining-based flow cytometric analysis (reference value: 5.74%); format: functional
Outline: (§1)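 HeLa cells exposed 12 h to 1 or 5 μM compound diluted from DMSO (DMSO control), fixed, stained with propidium iodide; DNA content measured by flow cytometry and G1, S, G2/M fractions calculated from the DNA histogram.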

[3] = molecular target: T1, Aurora kinase A (Homo sapiens) (UniProt O14965); assay: Inhibition of Aurora A phosphorylation at Thr288 residue in human HeLa cells at <10 nM after 12 hrs by ELISA; format: cell-based
T1 sequence (whole entry): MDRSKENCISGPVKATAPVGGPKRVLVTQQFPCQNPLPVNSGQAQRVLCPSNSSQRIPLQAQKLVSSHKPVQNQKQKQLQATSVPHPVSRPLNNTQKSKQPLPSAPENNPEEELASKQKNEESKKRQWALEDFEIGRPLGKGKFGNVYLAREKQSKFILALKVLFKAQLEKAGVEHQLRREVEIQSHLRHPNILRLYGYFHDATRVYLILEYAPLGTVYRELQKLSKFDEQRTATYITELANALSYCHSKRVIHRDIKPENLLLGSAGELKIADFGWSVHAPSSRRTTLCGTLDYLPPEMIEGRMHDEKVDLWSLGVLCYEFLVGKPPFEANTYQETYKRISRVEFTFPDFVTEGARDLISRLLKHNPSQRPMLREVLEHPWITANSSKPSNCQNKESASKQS
Outline: (§2)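 HeLa cells grown 12 h in 6-well dishes with compound diluted from DMSO at several concentrations; whole-cell lysate captured on anti-Aurora A or B antibody-coated wells, HRP-labelled detection, TMB substrate, stopped with sulphuric acid, absorbance at 450 nm.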

HeLa [4] = assay: Induction of apoptosis in human HeLa cells assessed as early apoptotic cells at 0.1 uM after 12 hrs by Annexin V-FITC/propidium iodide staining-based flow cytometric analysis (reference value: 0.75%); format: functional
Aurora kinase A = molecular target: T2, Aurora kinase A (Homo sapiens, UniProt O14965); assay: Inhibition of Aurora A phosphorylation at Thr288 residue in human HeLa cells after 12 hrs by ELISA; format: cell-based
T2 sequence (O14965 whole entry): T1 sequence (whole entry)

[5] = molecular target: T1, Aurora kinase A (Homo sapiens); assay: Inhibition of Aurora A phosphorylation at Thr288 residue in human HeLa cells after 12 hrs by Western blot analysis; format: cell-based
Outline: (§3)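 HeLa cells given 0, 1.25, 2.5 or 5.0 μM for 12 h; lysates in buffer with phosphatase and protease inhibitors, 10% SDS-PAGE western blot probed for phospho-Aurora A Thr288, phospho-Aurora B Thr232 and total Aurora A/B, β-actin loading control; band levels as mean ± SD versus control.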

LoVo = assay: Antiproliferative activity against human LoVo cells after 48 hrs by MTT assay; format: functional
Outline: (§4)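 MTT assay: cells attached 4–6 h at 37 °C, 5% CO2, then exposed 48 h to graded concentrations from DMSO stocks; 5 mg/mL MTT added for 4 h, formazan dissolved in DMSO, absorbance at 490 nm. GI50 from log plot of percent of control versus concentration; mean of three independent experiments.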

HeLa [6] = assay: Cell cycle arrest in human HeLa cells assessed as decrease in cyclin B1 protein expression up to 5 uM after 12 hrs by Western blot analysis; format: functional, cell-based
Outline: (§5)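 HeLa cells treated 12 h (0.1, 1, 5 μM for apoptosis proteins); lysed in Tris pH 7.5/NP-40/SDS buffer with protease inhibitors, equal protein on 10% SDS-PAGE, PVDF, 5% BSA block, primary antibodies overnight at 4 °C, β-actin loading control; mean ± SD.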

HeLa [7] = assay: Disruption of spindle formation in human HeLa cells assessed as formation of abnormal mitotic spindles at 0.1 to 1 uM after 24 hrs by DAPI staining based immunofluorescence microscopic analysis; format: functional, cell-based
Outline: (§6)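 HeLa cells on coverslips treated 24 h (0.1 or 1 μM; DMSO control); fixed in 4% paraformaldehyde, permeabilised in 0.1% Triton X-100 with 2% BSA, anti-α-tubulin overnight at 4 °C, FITC secondary 2 h room temperature, DAPI for DNA; confocal imaging.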

HeLa [8] = assay: Induction of apoptosis in human HeLa cells assessed as late apoptotic cells at 1 uM after 12 hrs by Annexin V-FITC/propidium iodide staining-based flow cytometric analysis (reference value: 2.32%); format: functional
HeLa [9] = assay: Disruption of spindle formation in human HeLa cells assessed as shrinkage of microtubule spindles at 1 uM after 24 hrs by DAPI staining based immunofluorescence microscopic analysis; format: functional, cell-based; outline: as §6
A549 = assay: Antiproliferative activity against human A549 cells after 48 hrs by MTT assay; format: functional; details: A549, 48 h; outline: as §4
HeLa [10] = assay: Induction of apoptosis in human HeLa cells assessed as viable cells at 1 uM after 12 hrs by Annexin V-FITC/propidium iodide staining-based flow cytometric analysis (reference value: 91.02%); format: functional; details: read-out: Activity
Aurora kinase B [11] = molecular target: T3, Aurora kinase B (Homo sapiens, UniProt Q96GD4); assay: Inhibition of Aurora B phosphorylation at Thr232 residue in human HeLa cells after 12 hrs by Western blot analysis; format: cell-based; outline: as §3
T3 sequence (Q96GD4 whole entry): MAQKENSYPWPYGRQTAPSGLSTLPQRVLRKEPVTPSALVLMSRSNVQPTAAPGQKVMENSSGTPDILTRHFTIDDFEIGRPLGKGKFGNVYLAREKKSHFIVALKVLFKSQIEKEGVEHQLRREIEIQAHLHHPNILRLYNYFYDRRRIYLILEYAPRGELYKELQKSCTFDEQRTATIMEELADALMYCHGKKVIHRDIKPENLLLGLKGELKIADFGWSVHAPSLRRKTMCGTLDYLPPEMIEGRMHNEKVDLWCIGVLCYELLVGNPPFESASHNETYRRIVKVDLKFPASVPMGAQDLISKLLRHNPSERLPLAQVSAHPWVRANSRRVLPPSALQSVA

HeLa [12] = assay: Induction of apoptosis in human HeLa cells assessed as necrotic cells at 0.1 uM after 12 hrs by Annexin V-FITC/propidium iodide staining-based flow cytometric analysis (reference value: 5.92%); format: functional
HeLa [13] = assay: Induction of apoptosis in human HeLa cells assessed as necrotic cells at 5 uM after 12 hrs by Annexin V-FITC/propidium iodide staining-based flow cytometric analysis (reference value: 5.92%); format: functional
HepG2 = assay: Antiproliferative activity against human HepG2 cells after 48 hrs by MTT assay; format: functional; details: HepG2, 48 h; outline: as §4
Homo sapiens [14] = organism: Homo sapiens; assay: Selectivity ratio of IC50 for Aurora B (unknown origin) to IC50 for Aurora A (unknown origin)
HeLa [15] = assay: Cell cycle arrest in human HeLa cells assessed as accumulation at G2/M phase after 12 hrs by propidium iodide staining-based flow cytometric analysis; format: functional; outline: as §1
HeLa [16] = assay: Cell cycle arrest in human HeLa cells assessed as accumulation at S phase at 1 uM after 12 hrs by propidium iodide staining-based flow cytometric analysis (reference value: 5.74%); format: functional; outline: as §1
HeLa [17] = assay: Induction of apoptosis in human HeLa cells assessed as early apoptotic cells at 1 uM after 12 hrs by Annexin V-FITC/propidium iodide staining-based flow cytometric analysis (reference value: 0.75%); format: functional
Homo sapiens [18] = organism: Homo sapiens; assay: Selectivity ratio of IC50 for Aurora B in human HeLa cells to IC50 for Aurora A in human HeLa cells; format: cell-based
Aurora kinase B [19] = molecular target: T3, Aurora kinase B; assay: Inhibition of Aurora B phosphorylation at Thr232 residue in human HeLa cells at <10 nM after 12 hrs by ELISA; format: cell-based; outline: as §2
Aurora kinase B [20] = molecular target: T3, Aurora kinase B; assay: Inhibition of Aurora B (unknown origin) using kemptide acetate salt as substrate after 30 mins by kinase-Glo luminescence method
HeLa [21] = assay: Induction of apoptosis in human HeLa cells assessed as upregulation of caspase-3 protein expression up to 5 uM after 12 hrs by Western blot analysis; format: functional, cell-based; outline: as §5

## CC1(C)CC(NC(=O)c2ccc(Nc3ncc(F)c(Nc4ccc(C(=O)Nc5ccccc5Cl)cc4)n3)cc2)CC(C)(C)N1[O]
HeLa [1]
  viability at 5 µM: 67.7%
HeLa [2]
  Activity: 0%
[3]
  inhibition: inactive
HeLa [4]
  Activity: 1.12%
Aurora kinase A
  pIC50: 8.10
[5]
  inhibition: Dose-dependent effect
LoVo
  GI50: 7.3 µM
HeLa [6]
  Activity: Active
HeLa [7]
  Activity: Active
HeLa [8]
  Activity: 8.06%
HeLa [9]
  Activity: Active
A549
  GI50: 1.1 µM
HeLa [10]
  viability at 1 µM: 78.7%
Aurora kinase B [11]
  inhibition: Dose-dependent effect
HeLa [12]
  Activity: 5.63%
HeLa [13]
  Activity: 10.75%
HepG2
  GI50: 1.2 µM
Homo sapiens [14]
  Ratio IC50: 42
HeLa [15]
  Activity: Dose-dependent effect
HeLa [16]
  Activity: 11.33%
HeLa [17]
  Activity: 3.28%
Homo sapiens [18]
  Ratio IC50: 67
Aurora kinase B [19]
  inhibition: inactive
Aurora kinase B [20]
  pIC50: 8.59
HeLa [21]
  Activity: Active
